We go through ten molecules from ChEMBL document CHEMBL1165965, “Synthesis and structure-activity relationships of 1,2,3,4-tetrahydropyrido[2,3-b]pyrazines as potent and selective inhibitors of the anaplastic lymphoma kinase” (Bioorg Med Chem, 2010).

Assay [1] concerns the target Mast/stem cell growth factor receptor Kit (Homo sapiens) (UniProt P10721). In words: Inhibition of KIT at 1 uM. Summed up:
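Single-concentration screen on the Ambit KINOMEscan platform, run against a panel of 250–400 kinases. Per-kinase inhibition was also summarized as S(90), the fraction of kinases inhibited by more than 90%.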

Assay [2] addresses T1, Inhibitor of nuclear factor kappa-B kinase subunit beta (Homo sapiens) (UniProt O14920).
T1 sequence (whole entry): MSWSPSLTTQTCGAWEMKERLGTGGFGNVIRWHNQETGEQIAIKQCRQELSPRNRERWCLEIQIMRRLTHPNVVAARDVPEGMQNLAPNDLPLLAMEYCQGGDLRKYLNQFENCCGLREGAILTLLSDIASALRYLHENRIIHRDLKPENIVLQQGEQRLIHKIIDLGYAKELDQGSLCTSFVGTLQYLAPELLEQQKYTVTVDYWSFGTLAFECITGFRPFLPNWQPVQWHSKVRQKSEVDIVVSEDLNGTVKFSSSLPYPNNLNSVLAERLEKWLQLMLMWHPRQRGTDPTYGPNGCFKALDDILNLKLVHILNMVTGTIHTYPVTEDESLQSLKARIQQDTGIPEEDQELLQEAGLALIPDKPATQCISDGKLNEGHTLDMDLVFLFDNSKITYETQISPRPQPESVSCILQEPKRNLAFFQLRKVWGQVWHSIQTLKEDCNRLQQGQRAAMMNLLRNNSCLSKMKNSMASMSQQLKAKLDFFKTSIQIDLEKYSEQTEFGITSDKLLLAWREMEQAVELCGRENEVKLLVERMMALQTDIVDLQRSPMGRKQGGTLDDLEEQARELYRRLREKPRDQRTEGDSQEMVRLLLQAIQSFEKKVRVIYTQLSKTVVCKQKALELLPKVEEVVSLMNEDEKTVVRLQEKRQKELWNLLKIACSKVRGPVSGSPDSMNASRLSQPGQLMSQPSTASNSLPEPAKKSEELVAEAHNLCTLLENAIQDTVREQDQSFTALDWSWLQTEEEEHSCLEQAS
Briefly: Inhibition of IKK-beta at 1 uM.

Assay [3] addresses T2, MAP/microtubule affinity-regulating kinase 4 (Homo sapiens) (UniProt Q96L34).
T2 sequence (whole entry): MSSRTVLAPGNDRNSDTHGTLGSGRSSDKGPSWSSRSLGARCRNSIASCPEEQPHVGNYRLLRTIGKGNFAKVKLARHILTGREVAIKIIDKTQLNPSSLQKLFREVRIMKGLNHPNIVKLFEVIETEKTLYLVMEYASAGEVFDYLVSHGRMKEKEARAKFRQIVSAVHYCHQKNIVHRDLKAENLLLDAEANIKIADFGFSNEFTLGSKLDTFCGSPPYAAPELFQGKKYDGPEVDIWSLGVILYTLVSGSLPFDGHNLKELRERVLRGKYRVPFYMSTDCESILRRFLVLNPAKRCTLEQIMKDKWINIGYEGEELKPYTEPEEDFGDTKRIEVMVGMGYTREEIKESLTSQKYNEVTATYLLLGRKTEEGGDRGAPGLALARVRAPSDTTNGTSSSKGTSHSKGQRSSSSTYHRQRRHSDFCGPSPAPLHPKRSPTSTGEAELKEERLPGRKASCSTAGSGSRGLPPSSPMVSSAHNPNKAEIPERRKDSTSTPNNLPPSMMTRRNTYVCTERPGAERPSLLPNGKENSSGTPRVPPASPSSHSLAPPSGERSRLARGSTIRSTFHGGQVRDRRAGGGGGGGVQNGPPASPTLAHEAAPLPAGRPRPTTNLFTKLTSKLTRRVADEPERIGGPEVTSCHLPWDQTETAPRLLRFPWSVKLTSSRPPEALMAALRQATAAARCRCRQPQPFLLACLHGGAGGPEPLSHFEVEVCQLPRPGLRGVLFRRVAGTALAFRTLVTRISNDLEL
In words: Inhibition of MARK4 at 1 uM. The method, boiled down: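 Kinase-panel screen using KINOMEscan technology, with 250–400 kinases per panel. Each compound was tested at a single concentration, and inhibition of each kinase was recorded. Selectivity was summarised as S(90), the fraction of kinases inhibited by more than 90%.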

Assay [4] concerns the target T3, Tyrosine-protein kinase receptor TYRO3 (Homo sapiens) (UniProt Q06418).
T3 sequence (whole entry): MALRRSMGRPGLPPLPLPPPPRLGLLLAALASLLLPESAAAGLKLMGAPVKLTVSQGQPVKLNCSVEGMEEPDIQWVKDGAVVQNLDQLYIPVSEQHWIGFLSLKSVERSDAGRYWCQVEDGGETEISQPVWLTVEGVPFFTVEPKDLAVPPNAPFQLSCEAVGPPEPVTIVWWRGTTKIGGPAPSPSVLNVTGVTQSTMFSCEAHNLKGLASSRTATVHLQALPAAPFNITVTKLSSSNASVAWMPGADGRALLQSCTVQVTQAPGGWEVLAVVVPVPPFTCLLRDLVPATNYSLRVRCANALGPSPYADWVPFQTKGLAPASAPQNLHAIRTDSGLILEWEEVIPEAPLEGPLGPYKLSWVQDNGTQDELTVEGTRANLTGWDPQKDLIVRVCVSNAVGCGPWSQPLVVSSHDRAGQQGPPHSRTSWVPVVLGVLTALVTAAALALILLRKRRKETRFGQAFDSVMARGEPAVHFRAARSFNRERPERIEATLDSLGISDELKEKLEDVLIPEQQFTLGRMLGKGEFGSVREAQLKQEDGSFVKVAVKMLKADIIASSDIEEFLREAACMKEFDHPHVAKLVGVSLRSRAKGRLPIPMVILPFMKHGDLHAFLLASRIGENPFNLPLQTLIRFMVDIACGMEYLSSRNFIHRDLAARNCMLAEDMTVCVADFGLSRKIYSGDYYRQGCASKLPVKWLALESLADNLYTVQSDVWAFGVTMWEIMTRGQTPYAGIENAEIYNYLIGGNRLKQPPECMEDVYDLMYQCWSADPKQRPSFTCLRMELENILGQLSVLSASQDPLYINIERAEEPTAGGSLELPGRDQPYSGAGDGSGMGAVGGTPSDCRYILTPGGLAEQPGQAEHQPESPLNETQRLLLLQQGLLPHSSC
In words: Inhibition of TYRO3 at 1 uM.

The target in assay [5] is Epidermal growth factor receptor (Homo sapiens) (UniProt P00533). In words: Inhibition of EGFR at 1 uM. Summed up:
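Single-concentration screen using Ambit Bioscience KINOMEscan technology across a panel of 250–400 kinases. Per-kinase inhibition from this screen was summarized as S(90), the fraction of kinases inhibited by more than 90%.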

Chain of Mast/stem cell growth factor receptor Kit (Homo sapiens) (P10721 whole entry): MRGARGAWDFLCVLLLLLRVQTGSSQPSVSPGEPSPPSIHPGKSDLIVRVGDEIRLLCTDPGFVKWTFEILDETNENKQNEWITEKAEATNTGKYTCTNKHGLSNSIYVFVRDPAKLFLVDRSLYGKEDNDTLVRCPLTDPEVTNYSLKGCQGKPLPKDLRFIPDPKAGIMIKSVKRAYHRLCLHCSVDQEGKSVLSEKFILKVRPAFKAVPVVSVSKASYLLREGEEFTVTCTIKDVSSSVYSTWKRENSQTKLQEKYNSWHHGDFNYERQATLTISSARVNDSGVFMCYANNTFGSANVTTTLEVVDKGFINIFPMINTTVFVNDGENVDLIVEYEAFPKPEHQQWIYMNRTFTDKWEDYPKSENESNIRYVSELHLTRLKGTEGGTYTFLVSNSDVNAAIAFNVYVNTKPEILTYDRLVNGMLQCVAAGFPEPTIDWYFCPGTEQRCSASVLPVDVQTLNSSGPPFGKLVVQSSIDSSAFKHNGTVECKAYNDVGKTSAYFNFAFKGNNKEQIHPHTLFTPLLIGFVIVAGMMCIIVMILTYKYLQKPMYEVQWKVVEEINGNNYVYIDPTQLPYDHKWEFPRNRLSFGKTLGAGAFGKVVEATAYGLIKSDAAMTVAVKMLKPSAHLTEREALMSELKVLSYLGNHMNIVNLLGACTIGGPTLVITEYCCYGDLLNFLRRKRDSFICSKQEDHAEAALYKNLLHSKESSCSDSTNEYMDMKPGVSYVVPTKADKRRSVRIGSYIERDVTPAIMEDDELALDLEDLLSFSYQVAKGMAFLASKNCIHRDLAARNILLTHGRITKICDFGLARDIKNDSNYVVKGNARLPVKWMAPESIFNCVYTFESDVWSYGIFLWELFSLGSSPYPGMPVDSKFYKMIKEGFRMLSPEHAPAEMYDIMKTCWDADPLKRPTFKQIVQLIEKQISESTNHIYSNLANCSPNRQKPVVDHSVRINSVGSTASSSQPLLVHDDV
Chain of Epidermal growth factor receptor (Homo sapiens) (P00533 whole entry): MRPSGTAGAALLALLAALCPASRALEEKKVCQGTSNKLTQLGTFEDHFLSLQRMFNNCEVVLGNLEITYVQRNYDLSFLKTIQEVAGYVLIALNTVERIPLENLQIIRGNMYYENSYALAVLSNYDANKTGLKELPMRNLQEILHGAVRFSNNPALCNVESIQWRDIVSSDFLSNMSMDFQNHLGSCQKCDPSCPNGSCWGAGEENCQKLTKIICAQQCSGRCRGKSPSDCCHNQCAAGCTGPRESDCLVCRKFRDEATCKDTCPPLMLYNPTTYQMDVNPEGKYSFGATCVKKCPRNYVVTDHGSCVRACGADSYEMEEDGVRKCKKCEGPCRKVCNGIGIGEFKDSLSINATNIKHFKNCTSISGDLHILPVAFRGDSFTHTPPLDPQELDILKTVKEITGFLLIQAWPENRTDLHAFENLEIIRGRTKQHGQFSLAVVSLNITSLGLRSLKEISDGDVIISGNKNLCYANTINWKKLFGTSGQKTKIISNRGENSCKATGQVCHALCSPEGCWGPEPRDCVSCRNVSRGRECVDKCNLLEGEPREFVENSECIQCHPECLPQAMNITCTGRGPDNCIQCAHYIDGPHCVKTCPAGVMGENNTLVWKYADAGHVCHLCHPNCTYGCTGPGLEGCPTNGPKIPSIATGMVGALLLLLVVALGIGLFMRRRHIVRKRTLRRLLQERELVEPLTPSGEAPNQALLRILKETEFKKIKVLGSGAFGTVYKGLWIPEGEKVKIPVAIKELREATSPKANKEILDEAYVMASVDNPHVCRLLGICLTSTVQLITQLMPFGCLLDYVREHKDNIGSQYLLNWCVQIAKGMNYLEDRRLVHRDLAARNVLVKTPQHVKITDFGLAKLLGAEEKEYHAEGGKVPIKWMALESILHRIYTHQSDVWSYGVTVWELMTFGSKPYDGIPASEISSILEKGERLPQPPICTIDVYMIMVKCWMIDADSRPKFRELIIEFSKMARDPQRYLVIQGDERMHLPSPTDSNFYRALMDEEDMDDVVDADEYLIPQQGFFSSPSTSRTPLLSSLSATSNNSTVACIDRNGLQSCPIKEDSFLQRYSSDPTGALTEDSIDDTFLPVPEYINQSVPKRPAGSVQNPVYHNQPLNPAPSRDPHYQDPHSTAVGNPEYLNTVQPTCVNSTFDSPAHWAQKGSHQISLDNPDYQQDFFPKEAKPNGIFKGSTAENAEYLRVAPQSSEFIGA

For the molecule `FC(F)(F)c1ccc(Cl)cc1CN1CCNc2ncc(-c3ccnc(N4CCNCC4)c3)cc21`, the inhibition (as a rule, the relative decrease from the control value, in per cent) was 96% in assay [1]; below 50% in assay [2]; below 50% in assay [3]; below 50% in assay [4]; below 50% in assay [5].

As to `CN1CCN(c2ccc(-c3cnc4c(c3)N(Cc3cc(F)ccc3F)CCN4)cn2)CC1`, the inhibition in assay [1] is 56.5%; in assay [2], below 50%; in assay [3], below 50%; in assay [4] it was below 50%; in assay [5], below 50%.

In the case of `CN1CCN(c2ccc(-c3cnc4c(c3)N(Cc3cc(Cl)ccc3Cl)CCN4)cn2)CC1`, the inhibition in assay [1] was 87%; in assay [2], below 50%; in assay [3] it was below 50%; in assay [4], below 50%; in assay [5], below 50%.

On to `O=C(O)c1ccc(-c2cnc3c(c2)N(Cc2cc(Cl)ccc2C(F)(F)F)CCN3)cc1`, for which the inhibition in assay [1], in assay [3], in assay [4] and in assay [5] was below 50% throughout.

For `CN1CCN(c2ccc(-c3cnc4c(c3)N(Cc3cc(Cl)ccc3C(F)(F)F)CCN4)cn2)CC1`, the inhibition in assay [1], in assay [2], in assay [3], in assay [4] and in assay [5] was below 50% throughout.

As to `COC1CCN(C(=O)c2ccc(-c3cnc4c(c3)N(Cc3cc(Cl)ccc3C(F)(F)F)CCN4)cc2)CC1`, the inhibition in assay [1], in assay [3], in assay [4] and in assay [5] was below 50% in each case.

As for `O=C(c1ccc(-c2cnc3c(c2)N(Cc2cc(Cl)ccc2C(F)(F)F)CCN3)cc1)N1CCC(N2CCCC2)CC1`, the inhibition is 89.5% in assay [1], below 50% in assay [3], below 50% in assay [4] and below 50% in assay [5].

As to `CN1CCN(c2ccc(-c3cnc4c(c3)N(Cc3c(F)ccc(F)c3Cl)CCN4)cn2)CC1`, the inhibition in assay [1] is 73%; in assay [2] it was below 50%; in assay [3], below 50%; in assay [4] it was below 50%; in assay [5] it was below 50%.

`O=C(c1ccc(-c2cnc3c(c2)N(Cc2cc(Cl)ccc2C(F)(F)F)CCN3)cc1)N1CCCCC1`: the inhibition in assay [1], in assay [3], in assay [4] and in assay [5] was below 50% throughout.

Turning to `CC(=O)N1CCN(c2cc(-c3cnc4c(c3)N(Cc3cc(Cl)ccc3C(F)(F)F)CCN4)ccn2)CC1`, the inhibition was 75% in assay [1]; below 50% in assay [2]; below 50% in assay [3]; below 50% in assay [4]; below 50% in assay [5].
